Assay: Toxicity liver stage against HepG2, at 10uM
Assay type: cell-based
Set-up: test concentration 10 uM, cell line HepG2-A16-CD81EGFP
Conditions: human, HepG2-A16-CD81EGFP cells; read-out: INHIBITION
Outline: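 Uninfected HepG2-A16-CD81EGFP cells, 3 × 10^3 per well, 1536-well, plated on prespotted compound at 10 μM final, parasite-free screening media added to match infected plates; puromycin 10 μM positive, DMSO 0.5% negative; run in parallel with 48 h PbLuc assay at 37 °C, 5% CO2; viability by CellTiter-Glo luminescence, normalized to controls.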
Molecule `Cc1ccc2oc([C@H]3CCN(Cc4ccccc4)C3)nc2c1` has a cytotoxicity at 10 µM of -6.75%.
For `O=C(NC[C@H]1OC[C@@H](NC2CCOCC2)[C@@H]1O)c1cccs1`, the cytotoxicity at 10 µM was -1.6%.
Molecule `CCNC(=O)N1C[C@@H]2OCC(=O)N(C(C)C)[C@@H]2C1` has a cytotoxicity at 10 µM of -0.155%.
Molecule `O=C(O)Cn1ccc(=O)c2cc(Cl)ccc21` has a cytotoxicity at 10 µM of -17.1%.
With `COc1ccc(CN2C[C@@H]3CN(CCO)C[C@@H]3C2=O)cc1` the cytotoxicity at 10 µM was 9.27%.
Molecule `CN1CCN(C(=O)c2n[nH]c3c2CN(C2CCOC2)CC3)CC1` (configuration not stated) has a cytotoxicity at 10 µM of 1.52%.
Molecule `O=C(c1ccc[nH]1)N1CCOCC2(C1)CN(c1ccccc1)C(=O)CO2` (configuration not stated) has a cytotoxicity at 10 µM of -1.05%.
With `COC(=O)CCC(=O)N1CCC2(CN(Cc3ccccc3F)C2)C1` the cytotoxicity at 10 µM was 5.58%.
With `Cc1ccc(C(=O)N2CCC3(CCN(Cc4ccccn4)C3=O)C2)cn1` (configuration not stated) the cytotoxicity at 10 µM was -145%.
`O=C(c1cnccn1)N1CCN(Cc2ccncc2)c2ncccc2C1` showed a cytotoxicity at 10 µM of -2.72%.
For `O=C(N[C@@H]1CN(Cc2ccsc2)[C@@H]2CCCO[C@@H]21)C1CC1`, the cytotoxicity at 10 µM was -5.47%.
`O=C(NCc1ccco1)[C@@]12CCO[C@@H]1CCN(CCN1CCCC1)C2` gave a cytotoxicity at 10 µM of -3.47%.
Molecule `Cc1c(Cc2ccccc2)c(O)nc2nc(N3CCOCC3)nn12` has a cytotoxicity at 10 µM of 9.76%.
With `Cc1cc(-c2cc(N)c(=O)n(CC(=O)N3CCCC(C)C3)n2)c(C)o1` (configuration not stated) the cytotoxicity at 10 µM was 4.62%.
Molecule `CCS(=O)(=O)N1CCC(c2nc(C)c(C)c(N3CCCC3)n2)CC1` has a cytotoxicity at 10 µM of 1.27%.
For `O=C(N1CCCC1)N1CCN(c2ccc(Cl)nn2)C(=O)C1`, the cytotoxicity at 10 µM was 7.33%.
In the case of `O=C(O)c1sccc1Oc1ccc(NC(=O)C2CC2)cc1`, the cytotoxicity at 10 µM is reported as -4.77%.
For `CCC1CCCN(S(=O)(=O)c2cnn(C)c2)C1` (configuration not stated), the cytotoxicity at 10 µM was 12.9%.
In the case of `CC(OCC1CC1)C(=O)NCc1cccc(CN2CCN(C)CC2)c1` (configuration not stated), the cytotoxicity at 10 µM is reported as 0.193%.
For `CC(C#N)NS(=O)(=O)c1cccc(C(C)C)c1` (configuration not stated), the cytotoxicity at 10 µM was 0.846%.
Molecule `CS(=O)(=O)CCNC(=O)Nc1sc2ccccc2c1Cl` has a cytotoxicity at 10 µM of 41.7%.
In the case of `CCN(CC1CCOC1)C(=O)CCc1nc(C(C)(C)C)no1` (configuration not stated), the cytotoxicity at 10 µM is reported as -1.26%.
Molecule `Cc1nc(CC(=O)NCCNc2nccc(C(F)(F)F)n2)cs1` has a cytotoxicity at 10 µM of 14.3%.
For `CCc1c(NCc2ccc(F)cc2)cnn1CC(C)C`, the cytotoxicity at 10 µM was 3.66%.
`Cc1nsc(N2CCN(CC(=O)N(C3CC3)C(C)C3CC3)CC2)n1` (configuration not stated) gave a cytotoxicity at 10 µM of -12.4%.
`O=C(CCc1cccs1)Nc1ccnn1C1CCS(=O)(=O)C1` (configuration not stated) gave a cytotoxicity at 10 µM of -19.8%.
`COC(C)C(=O)NS(=O)(=O)c1cccc2cc(C)cnc12` (configuration not stated) showed a cytotoxicity at 10 µM of -6.55%.
`CC1CCCN(Cc2ccc(CNC(=O)NCc3ccncc3)cc2)C1` (configuration not stated) gave a cytotoxicity at 10 µM of 4.64%.
Molecule `CS(=O)(=O)Cc1ccc(Cl)cc1NCc1cccc(F)c1F` has a cytotoxicity at 10 µM of 9.2%.
`CCOCCCNC(=O)c1cc(Br)c2c(c1)OCCO2` gave a cytotoxicity at 10 µM of -2.21%.
`COC(=O)CCSc1nncn1-c1ccc(OC)nc1` showed a cytotoxicity at 10 µM of -2.09%.
`Cc1csc(CNC(=O)NCC(O)c2ccccc2)n1` (configuration not stated) showed a cytotoxicity at 10 µM of 2.26%.
`COc1ncccc1CNC(=O)CN1CCCCCC1=O` gave a cytotoxicity at 10 µM of -10.4%.
In the case of `Cc1ccc(CCCC(=O)N(C)CCN2CCOCC2)cc1`, the cytotoxicity at 10 µM is reported as -2.75%.
For `N#CC1(NC(=O)CNCCn2cccn2)CCCCC1`, the cytotoxicity at 10 µM was -7.5%.
Work on `Cc1ncc(CN(C)C(=O)Nc2ccc(CN3CCOC3=O)cc2)s1` yielded a cytotoxicity at 10 µM of -2.97%.
In the case of `O=S(=O)(NC(CO)Cc1c[nH]c2ccccc12)c1cncc(F)c1` (configuration not stated), the cytotoxicity at 10 µM is reported as 12%.
`Cc1ccc(NS(=O)(=O)c2cnn(-c3ccccc3)c2)c(C(=O)O)c1` gave a cytotoxicity at 10 µM of -3.11%.
Work on `CC(C)N(Cc1ccc(C#N)cc1)Cc1nnsc1Cl` yielded a cytotoxicity at 10 µM of 12.6%.
`COc1cc2c(cc1OC)S(=O)(=O)N(Cc1cccc(C)c1)C2=O` showed a cytotoxicity at 10 µM of 5.98%.
`CCOc1cc(CNC(=O)c2cc(-c3ccccn3)no2)ccn1` showed a cytotoxicity at 10 µM of 1.63%.
`Cc1nc(C2CCCC2)sc1C(N)=O` showed a cytotoxicity at 10 µM of -5.03%.
Work on `Cc1cn2nc(N3CCCC3C(=O)N3CCOCC3)sc2n1` (configuration not stated) yielded a cytotoxicity at 10 µM of -3%.
Work on `CC(C)c1cc(CNC(=O)Nc2cc(F)cc(N3CCCC3)c2)on1` yielded a cytotoxicity at 10 µM of 1.57%.
With `c1ccc(Cn2cccn2)c(CNCc2cnc(N3CCCC3)nc2)c1` the cytotoxicity at 10 µM was -5.34%.
In the case of `CC(Cn1cccn1)NC(=O)N(C)Cc1cnn(C)c1` (configuration not stated), the cytotoxicity at 10 µM is reported as -5.17%.
`CCN(C(=O)c1cc(C)oc1C)C1CC1` gave a cytotoxicity at 10 µM of -5.89%.
With `O=C(CN(CC1CCC1)CC(F)(F)F)N1CCOCC1` the cytotoxicity at 10 µM was -13.1%.
In the case of `CC(=O)NC1(C(=O)N(C)Cc2c(C)noc2C)CCCCC1`, the cytotoxicity at 10 µM is reported as 14.4%.
For `Cc1ccc(-c2n[nH]cc2CNCC2CCc3nnc(C)n3C2)cc1` (configuration not stated), the cytotoxicity at 10 µM was -8.35%.
Molecule `Cn1cc(N2CCC(Nc3ccc4nccnc4n3)C2=O)cn1` (configuration not stated) has a cytotoxicity at 10 µM of -2.47%.
Molecule `N#Cc1ccc(F)c(CNC(=O)NCCC(=O)NC2CCCC2)c1` has a cytotoxicity at 10 µM of -5.95%.
In the case of `CN(C)CCN(Cc1cccc(C(F)(F)F)c1)C(=O)c1cc[nH]n1`, the cytotoxicity at 10 µM is reported as 1.39%.
For `COc1cc(N2CCC3(CC2)CN(C)C(=O)CO3)ncn1`, the cytotoxicity at 10 µM was 6.5%.
For `CC(O)c1cccc(N2CCC3(CCC(=O)N(CC(N)=O)C3)CC2)n1` (configuration not stated), the cytotoxicity at 10 µM was -2.55%.
Work on `O=C(c1ccc(Cn2cnnn2)cc1)N1CC[C@H](CO)[C@H](O)C1` yielded a cytotoxicity at 10 µM of 0.529%.
`CN1CCCN(C[C@@H]2CN(C(=O)N3CCOCC3)C[C@@H]2CO)CC1` showed a cytotoxicity at 10 µM of -7.43%.
`CCn1nc(C)c(CCNC(=O)c2cccc(NCC(=O)O)c2)c1C` gave a cytotoxicity at 10 µM of 15.2%.
`Cc1nc2ncccn2c1C(=O)N1CCc2[nH]cnc2C1` gave a cytotoxicity at 10 µM of 7.94%.
Work on `CN(C)C[C@@H]1CN(C2CCN(c3ccccc3Cl)CC2)C[C@@H]1CO` yielded a cytotoxicity at 10 µM of -10.1%.
Work on `Cc1ocnc1C(=O)N1CCCC1c1ccc(C(=O)N2CCSCC2)s1` (configuration not stated) yielded a cytotoxicity at 10 µM of -5.37%.
Molecule `COc1cc(-c2nc(CN(CCO)CCO)c(C)o2)ccc1F` has a cytotoxicity at 10 µM of -10.2%.
In the case of `Cc1ccccc1C(C(=O)NCCS(C)(=O)=O)N(C)C` (configuration not stated), the cytotoxicity at 10 µM is reported as 11.2%.
Molecule `O=S(=O)(NCc1ccccc1)NCc1nc(-c2ccncc2)n[nH]1` has a cytotoxicity at 10 µM of 14.3%.
`CC(C)CN1CCCC1c1ccc(C(=O)Nc2cc[nH]n2)s1` (configuration not stated) showed a cytotoxicity at 10 µM of 10.3%.
`O=C(NCc1ccoc1)c1ccc(C2CCCN2CC2CCOCC2)s1` (configuration not stated) showed a cytotoxicity at 10 µM of 6.7%.
For `CC(C)c1nc(C(=O)N2CCCC(N)CC2)cs1` (configuration not stated), the cytotoxicity at 10 µM was -2.56%.
`CCN(C)C[C@@H]1CN(Cc2cccc(O)c2)C[C@@H]1CO` showed a cytotoxicity at 10 µM of -1.13%.
In the case of `CCc1nc(C)c(-c2nccn2CC2CCN(C3CCCC3)CC2)[nH]1`, the cytotoxicity at 10 µM is reported as 3.98%.
With `Nc1nc2c(c(N3CCC(CN4CCCC4=O)CC3)n1)CCNCC2` the cytotoxicity at 10 µM was -3.95%.
`CCN(Cc1ccc(S(C)(=O)=O)cc1)Cc1nc(COC)no1` gave a cytotoxicity at 10 µM of -10.8%.
In the case of `O=C(C1CC(=O)N(C2CCCC2)C1)N1CCN(CCn2cccc2)CC1` (configuration not stated), the cytotoxicity at 10 µM is reported as 12.8%.
`CCc1nnc2n1CCN(CC(O)c1ccc3c(c1)OCCO3)C2` (configuration not stated) gave a cytotoxicity at 10 µM of -7.3%.
With `O=C(c1cccnc1N1CCCCC1)N1CCCC(n2ccnc2)C1` (configuration not stated) the cytotoxicity at 10 µM was -14.4%.
In the case of `CCN(C(=O)CN(C)C(c1cccc(F)c1)c1ccccn1)C1CC1` (configuration not stated), the cytotoxicity at 10 µM is reported as -8.65%.
In the case of `Cn1cc(C2CCCN2C(=O)CCCOc2ccc(F)cc2F)cn1` (configuration not stated), the cytotoxicity at 10 µM is reported as -7.54%.
Molecule `CC(=O)NC1CCCN(C(=O)NCc2cccnc2N(C)C)C1` (configuration not stated) has a cytotoxicity at 10 µM of -1.97%.
Work on `Cc1nc(C)n(CC2CN(c3ncnc4[nH]ccc34)CCO2)n1` (configuration not stated) yielded a cytotoxicity at 10 µM of 0.433%.
For `CC(C)c1nc(C2CCCN(C(=O)c3ccc4nccn4c3)C2)no1` (configuration not stated), the cytotoxicity at 10 µM was -0.0722%.
In the case of `Cc1cc(C(=O)N2CCC3(C2)CN(c2cccnc2)C(=O)CN3C)[nH]n1` (configuration not stated), the cytotoxicity at 10 µM is reported as 5.2%.
`COc1ccc(CN2C[C@H]3CN(Cc4ccncc4)C(=O)[C@H]3C2)cc1` gave a cytotoxicity at 10 µM of 4.35%.
Molecule `CC1CCCN(S(=O)(=O)NCCNC(=O)c2ncccc2O)C1` (configuration not stated) has a cytotoxicity at 10 µM of 3.07%.
